The results in this text go back to ChEMBL document CHEMBL1125422, “Low molecular weight proteins as carriers for renal drug targeting. Preparation of drug-protein conjugates and drug-spacer derivatives and their catabolism in renal cortex homogenates and lysosomal lysates” (J Med Chem, 1992).

The species named for series [1] is Rattus norvegicus. In words: (§1) Lysozyme-conjugated prodrugs: in vitro stability at pH 7.4. Type of series: functional. In short, it runs like this: (§2)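 Conjugate incubated 24 h in pH 5.0 buffer, pH 7.4 buffer, or plasma buffered at pH 7.4. Samples were deproteinized with ACN, MeOH or 2 N HCl, centrifuged, and analyzed by RP-HPLC against an internal standard. Release is % parent drug = parent/(parent + derivative) from IS-normalized peak-area ratios, mean of at least two separate incubations.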

The species named for series [2] is Rattus norvegicus. In words: (§3) Lysozyme-conjugated prodrugs: in vitro stability at pH 5. In kind it is functional. In short, it runs like this:
as §2

The species named for series [3] is Rattus norvegicus. Described as §1. In kind it is functional. In short, it runs like this:
as §2
This is another data set of the same source.

Series [4] is filed under the species Rattus norvegicus. The series is described as §3. Type of series: functional. A digest of the protocol: as §2
This is another data set of the same source.

For series [5], the species on record is Rattus norvegicus. The series is described as §3. In kind it is ADME. A digest of the protocol:
as §2

The species entered for series [6] is Rattus norvegicus. The series is described as §1. Type of series: functional. A digest of the protocol: as §2
The source holds these as a separate data set.

For series [7], the species on record is Rattus norvegicus. In words: Lysozyme-conjugated prodrugs: in vitro stability in lysosomal lysate at pH 5. In kind it is functional. In short, it runs like this: (§4)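 Lysosomes isolated from pooled male Wistar rat kidney cortex by differential centrifugation, then lysed by 10 freeze–thaw cycles in liquid N2. 100 μL lysate diluted to 1.0 mL with 0.1 M phosphate buffer, pH 5.0 or 7.4. Samples were deproteinized and analysed by RP-HPLC against an internal standard. Parent drug released after 24 h, as a percentage, mean of ≥2 incubations.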

The species entered for series [8] is Rattus norvegicus. In words: Lysozyme-conjugated prodrugs: in vitro stability in buffered plasma at pH 7.4. In kind it is functional. In short, it runs like this: as §2
The species entered for series [9] is Rattus norvegicus. The series is described as §1. Type of series: functional. A digest of the protocol: as §2
This is another data set of the same source.

Series [10] is filed under the species Rattus norvegicus. In words: Lysozyme-conjugated prodrugs: in vitro stability in rat cortical homogenate at pH 5. In kind it is functional. In short, it runs like this:
(§5)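 Renal cortices from three male Wistar rats were perfused, pooled, homogenized in 0.3 M sucrose and lysed by 10 freeze–thaw cycles. Conjugate was incubated with 250 μL homogenate in 0.1 M phosphate buffer, pH 5.0 or 7.4, to 1.0 mL for 24 h. Samples were deproteinized and analyzed by HPLC with internal standard. Release is % parent compound, mean of ≥2 incubations.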

The species entered for series [11] is Rattus norvegicus. In words: Lysozyme-conjugated prodrugs: in vitro stability in rat cortical homogenate at pH 7.4. Type of series: functional. In short, it runs like this: as §5
The species named for series [12] is Rattus norvegicus. The series is described as §3. In kind it is functional. A digest of the protocol: as §2
The source holds these as a separate data set.

The species named for series [13] is Rattus norvegicus. Described as §1. In kind it is functional. A digest of the protocol: as §2
The source holds these as a separate data set.

The species named for series [14] is Rattus norvegicus. In words: Lysozyme-conjugated prodrugs: in vitro stability in lysosomal lysate at pH 7.4. Type of series: functional. In short, it runs like this:
as §4

“And” between values parts separate entries of the source, which are not always exact repeats. Equal entries are not always repeated. Square brackets hold non-standard residues; d marks the D form. Peptide text beside a SMILES is read from it. * marks the point of attachment. ξ: configuration not given here. βNA = c1ccc2cc(N*)ccc2c1; Cbz = O=C(OCc1ccccc1)*; ξP = O=C(O)C1CCCN1

In the case of `C[C@@H](NC(=O)C(Cc1ccccc1)NC(=O)OCc1ccccc1)C(=O)O` (stereo not given in full), the Drug release was found to be 100% in the series filed under Rattus norvegicus [1]; 100% in the series filed under Rattus norvegicus [2]; 100% in the series filed under Rattus norvegicus [3]; 100% in the series listed under Rattus norvegicus [4]; 0% in the series filed under Rattus norvegicus [5]; 0% in the series filed under Rattus norvegicus [6].

With `COc1ccc2c(c1)c(CC(=O)O)c(C)n2C(=O)c1ccc(Cl)cc1`, the Drug release entry in the series filed under Rattus norvegicus [7], in the series filed under Rattus norvegicus [8], in the series listed under Rattus norvegicus [9], in the series filed under Rattus norvegicus [10], in the series filed under Rattus norvegicus [11] and in the series filed under Rattus norvegicus [12] was “Stable” each time.

Turning to `Cc1cc(NS(=O)(=O)c2ccc(NC(=O)CC3=CC(=O)OC3=O)cc2)no1`, the Drug release in the series listed under Rattus norvegicus [1] is 8%; in the series filed under Rattus norvegicus [2] it was 84%; in the series listed under Rattus norvegicus [3] it was 8%; in the series filed under Rattus norvegicus [4] it was 84%; in the series filed under Rattus norvegicus [5], 100% and 80%; in the series filed under Rattus norvegicus [6] it was 15% and 7%. Further, the Drug release in the series filed under Rattus norvegicus [13] turned out to be 7%.

As for `Nc1nc(N)c2nc(-c3ccccc3)c(N)nc2n1`, the Drug release result in the series listed under Rattus norvegicus [9], in the series filed under Rattus norvegicus [10], in the series listed under Rattus norvegicus [11] and in the series listed under Rattus norvegicus [12] was “Stable” throughout.

Turning to `COc1ccc2cc(C(C)C(=O)N[C@@H](CC(C)C)C(=O)NCC(=O)NCC(=O)O)ccc2c1` (stereo in doubt; 1c), the Drug release in the series filed under Rattus norvegicus [1], in the series listed under Rattus norvegicus [2], in the series listed under Rattus norvegicus [3], in the series listed under Rattus norvegicus [4], in the series listed under Rattus norvegicus [5] and in the series filed under Rattus norvegicus [6] was less than 1% each time. Besides, the Drug release in the series filed under Rattus norvegicus [13] was less than 1%.

As for `NCC(=O)N[C@@H](Cc1ccccc1)C(=O)Nc1ccc2ccccc2c1` (H-Gly-Phe-βNA), the Drug release is on record as 100% in the series listed under Rattus norvegicus [1]; 100% in the series listed under Rattus norvegicus [2]; 100% in the series filed under Rattus norvegicus [3]; 100% in the series filed under Rattus norvegicus [4]; 0% in the series listed under Rattus norvegicus [5]; 0% in the series filed under Rattus norvegicus [6].

Turning to `COc1ccc2cc(C(C)C(=O)NCCCC[C@H](N)C(=O)O)ccc2c1` (stereo not given in full), the Drug release in the series listed under Rattus norvegicus [1], in the series filed under Rattus norvegicus [2], in the series filed under Rattus norvegicus [3], in the series listed under Rattus norvegicus [4], in the series listed under Rattus norvegicus [5] and in the series listed under Rattus norvegicus [6] was 0% each time. In addition, the Drug release in the series filed under Rattus norvegicus [13] turned out to be 0%.

Consider `COc1ccc2cc(C(C)C(=O)NC(CC(C)C)C(=O)O)ccc2c1` (stereo not given), for which the Drug release in the series filed under Rattus norvegicus [1], in the series listed under Rattus norvegicus [2], in the series filed under Rattus norvegicus [3], in the series listed under Rattus norvegicus [4], in the series filed under Rattus norvegicus [5] and in the series listed under Rattus norvegicus [6] was less than 1% in each case. Further, the Drug release in the series listed under Rattus norvegicus [13] was less than 1%.

Turning to `O=C(N[C@@H](Cc1ccccc1)C(=O)O)C1CCCN1C(=O)OCc1ccccc1` (stereo not given in full) (Cbz-[ξP]-Phe-OH), the Drug release is on record as 100% in the series filed under Rattus norvegicus [1]; 100% in the series listed under Rattus norvegicus [2]; 100% in the series listed under Rattus norvegicus [3]; 100% in the series filed under Rattus norvegicus [4]; 0% in the series listed under Rattus norvegicus [5]; 0% in the series filed under Rattus norvegicus [6].

For `COc1ccc2cc(C(C)C(=O)O[C@@H](C)C(=O)O)ccc2c1` (stereo in doubt), the Drug release is listed as 2% in the series listed under Rattus norvegicus [2]; 2% in the series filed under Rattus norvegicus [4]; 1.1% in the series listed under Rattus norvegicus [5]; 6.9% in the series filed under Rattus norvegicus [6]; 6.8% in the series filed under Rattus norvegicus [13].

As for `CC(C)C[C@H](N)C(=O)Nc1ccc2ccccc2c1`, the Drug release in the series listed under Rattus norvegicus [1] is 100%; in the series filed under Rattus norvegicus [2], 100%; in the series filed under Rattus norvegicus [3] it was 100%; in the series filed under Rattus norvegicus [4] it was 100%; in the series filed under Rattus norvegicus [5], 0%; in the series filed under Rattus norvegicus [6] it was 0%.

For `COc1ccc2cc(C(C)C(=O)OCC(=O)O)ccc2c1` (stereo not given), the Drug release is recorded as 5% in the series filed under Rattus norvegicus [1]; 81% in the series filed under Rattus norvegicus [2]; 8% in the series filed under Rattus norvegicus [3]; 45% in the series listed under Rattus norvegicus [4]; 1% in the series listed under Rattus norvegicus [5]; 2% in the series listed under Rattus norvegicus [6]. In the series listed under Rattus norvegicus [13], the Drug release turned out to be 8%.

`COc1ccc2cc(C(C)C(=O)O[C@@H](C)C(=O)O)ccc2c1` (stereo in doubt; 1r): the Drug release turned out to be 3% in the series listed under Rattus norvegicus [1]; 100% in the series listed under Rattus norvegicus [2]; 15% in the series filed under Rattus norvegicus [3]; 100% in the series filed under Rattus norvegicus [4]; 0.6% in the series listed under Rattus norvegicus [5]; 1.4% in the series filed under Rattus norvegicus [6]. In addition, in the series listed under Rattus norvegicus [13], the Drug release is 13%.

Consider `COc1ccc2cc([C@H](C)C(=O)O)ccc2c1` [NAPROXEN], for which the Drug release result in the series filed under Rattus norvegicus [7] is recorded as “Stable”; in the series listed under Rattus norvegicus [1] it was 0%; in the series filed under Rattus norvegicus [14] it was “Stable”; in the series listed under Rattus norvegicus [8] it was “Stable”; in the series listed under Rattus norvegicus [9], “Stable”; in the series filed under Rattus norvegicus [2], 0%. In addition, the Drug release entry is given as “Stable” in the series filed under Rattus norvegicus [10]; 0% in the series filed under Rattus norvegicus [3]; “Stable” in the series listed under Rattus norvegicus [11]; 0% in the series listed under Rattus norvegicus [4]; 0% in the series filed under Rattus norvegicus [5]; “Stable” in the series listed under Rattus norvegicus [12]. Besides, the Drug release in the series filed under Rattus norvegicus [6] and in the series listed under Rattus norvegicus [13] was 0% in each case.

On to `COc1ccc2cc(C(C)C(=O)N[C@@H](Cc3ccc(O)cc3)C(=O)NCC(=O)NCC(=O)O)ccc2c1` (stereo in doubt; 1e), for which the Drug release in the series listed under Rattus norvegicus [1], in the series filed under Rattus norvegicus [2], in the series filed under Rattus norvegicus [3], in the series listed under Rattus norvegicus [4], in the series filed under Rattus norvegicus [5] and in the series listed under Rattus norvegicus [6] was less than 1% in each case. For the same compound, the Drug release in the series listed under Rattus norvegicus [13] is less than 1%.

In the case of `COc1ccc2cc(C(C)C(=O)NC(Cc3ccc(O)cc3)C(=O)O)ccc2c1` (stereo not given), the Drug release in the series filed under Rattus norvegicus [1], in the series listed under Rattus norvegicus [2], in the series listed under Rattus norvegicus [3], in the series listed under Rattus norvegicus [4], in the series listed under Rattus norvegicus [5] and in the series filed under Rattus norvegicus [6] was less than 1% each time. The Drug release in the series filed under Rattus norvegicus [13] is on record as less than 1%.

In the case of `Nc1ccc2ccccc2c1`, the Drug release entry in the series filed under Rattus norvegicus [7], in the series listed under Rattus norvegicus [14], in the series listed under Rattus norvegicus [9], in the series filed under Rattus norvegicus [10], in the series filed under Rattus norvegicus [11] and in the series filed under Rattus norvegicus [12] was “Stable” each time.
